How the values were obtained:
Echinochloa crus-galli = assay: Post-emergence herbicidal activity against Echinochloa crus-galli (barnyard grass) assessed as growth inhibition at emulsified concentrate of 150 g/ai ha after 15 days by greenhouse test; assay type: functional
In short: (§1)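 About 20 seeds sown 1–3 cm deep, grown at 15–30 °C and 50% RH. Monocot seedlings sprayed postemergence at the one-leaf stage with a 100 g/L emulsifiable concentrate (DMF/Tween-80) diluted in water, 150 g ai/ha. Untreated and solvent controls included. Visual rating at 15 days, three replicates.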

Brassica juncea = assay: Post-emergence herbicidal activity against Brassica juncea assessed as growth inhibition at emulsified concentrate of 150 g/ai ha after 15 days by greenhouse test; assay type: functional
In short: (§2)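 About 20 seeds sown 1–3 cm deep, grown at 15–30 °C and 50% RH. Dicot seedlings sprayed postemergence at the two-leaf stage with a 100 g/L emulsifiable concentrate (DMF/Tween-80) diluted in water, 150 g ai/ha. Untreated and solvent controls included. Visual rating at 15 days, three replicates.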

Poa annua = assay: Post-emergence herbicidal activity against Poa annua assessed as growth inhibition at emulsified concentrate of 150 g/ai ha after 15 days by greenhouse test; assay type: functional; in short: as §1
[1] = molecular target: T1, Protoporphyrinogen oxidase (Homo sapiens, UniProt P50336); assay: Inhibition of Homo sapiens (human) recombinant protoporphyrinogen oxidase expressed in Escherichia coli JM109 assessed as oxidation of protoporphyrinogen IX substrate by fluorescence assay
T1 sequence (P50336 whole entry): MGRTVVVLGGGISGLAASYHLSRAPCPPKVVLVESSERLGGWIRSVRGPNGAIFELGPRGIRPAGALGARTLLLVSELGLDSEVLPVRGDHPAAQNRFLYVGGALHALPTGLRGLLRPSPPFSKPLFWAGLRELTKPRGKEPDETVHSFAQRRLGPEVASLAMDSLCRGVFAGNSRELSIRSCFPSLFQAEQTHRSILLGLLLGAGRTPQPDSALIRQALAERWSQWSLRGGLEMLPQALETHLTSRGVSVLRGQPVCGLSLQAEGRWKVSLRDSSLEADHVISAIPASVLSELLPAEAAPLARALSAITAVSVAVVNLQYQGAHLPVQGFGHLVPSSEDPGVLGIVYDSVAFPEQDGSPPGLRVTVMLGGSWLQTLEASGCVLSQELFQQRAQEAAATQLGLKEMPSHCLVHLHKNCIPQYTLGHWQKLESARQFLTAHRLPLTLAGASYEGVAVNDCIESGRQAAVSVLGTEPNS

Amaranthus retroflexus = assay: Post-emergence herbicidal activity against Amaranthus retroflexus assessed as growth inhibition at emulsified concentrate of 150 g/ai ha after 15 days by greenhouse test; assay type: functional; in short: as §2
Eclipta prostrata = assay: Post-emergence herbicidal activity against Eclipta prostrata assessed as growth inhibition at emulsified concentrate of 150 g/ai ha after 15 days by greenhouse test; assay type: functional; in short: as §2
Digitaria sanguinalis = assay: Post-emergence herbicidal activity against Digitaria sanguinalis (hairy crabgrass) assessed as growth inhibition at emulsified concentrate of 150 g/ai ha after 15 days by greenhouse test; assay type: functional; in short: as §1

Row | SMILES | inhibition (INH) (Echinochloa crus-galli) [%] | inhibition (INH) (Brassica juncea) [%] | inhibition (INH) (Poa annua) [%] | Ki [1] [nM] | inhibition (INH) (Amaranthus retroflexus) [%] | inhibition (INH) (Eclipta prostrata) [%] | inhibition (INH) (Digitaria sanguinalis) [%]
1 | CCOC(=O)Sc1nc2cc(-n3nc(C(C)(C)C)oc3=O)c(F)cc2s1 | 0 | 0 | 0 | 1300 | 0 | 0 | 0
2 | COC(=O)CSc1nc2cc(-n3nc(C(C)(C)C)oc3=O)c(F)cc2s1 | 0 | 0 | 0 | 3990 | 60 | 0 | 0
3 | CCOC(=O)C(C)(C)Sc1nc2cc(-n3nc(C(C)(C)C)oc3=O)c(F)cc2s1 | 0 | 50 | 0 | 1540 | 60 | 70 | 0
4 | CCOC(=O)CCSc1nc2cc(-n3nc(C(C)(C)C)oc3=O)c(F)cc2s1 | 0 | 60 | 0 | 320 | 50 | 50 | 0
5 | CCOC(=O)Sc1nc2cc(-n3nc(C(C)(C)C)oc3=O)c(Cl)cc2s1 | 0 | 70 | 0 | 330 | 70 | 40 | 0
6 | CCOC(=O)CSc1nc2cc(-n3nc(C(C)(C)C)oc3=O)c(Cl)cc2s1 | 0 | 50 | 0 | 1010 | 70 | 60 | 0
7 | CCOC(=O)C(C)(C)Sc1nc2cc(-n3nc(C(C)(C)C)oc3=O)c(Cl)cc2s1 | 0 | 60 | 0 | 1350 | 50 | 50 | 0
8 | CCOC(=O)CCCSc1nc2cc(-n3nc(C(C)(C)C)oc3=O)c(Cl)cc2s1 | 0 | 0 | 0 | 2020 | 50 | 0 | 0
9 | C#CCSc1nc2cc(-n3nc(C(C)(C)C)oc3=O)c(Cl)cc2s1 | – | – | – | 8610 | – | – | –
10 | CCOC(=O)CSc1nc2cc(-n3nc(C(C)(C)C)oc3=O)c(Br)cc2s1 | 0 | 0 | 0 | 6960 | 75 | 0 | 0
11 | CCOC(=O)C(C)Sc1nc2cc(-n3nc(C(C)(C)C)oc3=O)c(Br)cc2s1 (centres undefined) | 0 | 0 | 0 | 8130 | 70 | 60 | 0
12 | CCOC(=O)CCSc1nc2cc(-n3nc(C(C)(C)C)oc3=O)c(Br)cc2s1 | 0 | 0 | 0 | 1690 | 0 | 30 | 0
13 | CCOC(=O)CCCSc1nc2cc(-n3nc(C(C)(C)C)oc3=O)c(Br)cc2s1 | – | – | – | 5830 | – | – | –
14 | C#CCSc1nc2cc(-n3nc(C(C)(C)C)oc3=O)c(Br)cc2s1 | 0 | 40 | 0 | 11100 | 40 | 40 | 0
15 | CC(C)(C)c1nn(-c2cc3nc(SCC=C(Cl)Cl)sc3cc2Br)c(=O)o1 | – | – | – | 18600 | – | – | –
16 | CCCOC(=O)CSc1nc2cc(-n3nc(C(C)(C)C)oc3=O)c(Br)cc2s1 | 0 | 0 | 0 | 3100 | 50 | 30 | 0
17 | CC(C)OC(=O)CSc1nc2cc(-n3nc(C(C)(C)C)oc3=O)c(Br)cc2s1 | 0 | 0 | 0 | 5970 | 75 | 0 | 0
18 | COC(=O)/C=C/CSc1nc2cc(-n3nc(C(C)(C)C)oc3=O)c(F)cc2s1 | 0 | 40 | 0 | 7480 | 40 | 50 | 0
19 | CC(C)(C)c1nn(-c2cc3nc(SCC=C(Cl)Cl)sc3cc2F)c(=O)o1 | 50 | 70 | 50 | 10900 | 60 | 60 | 40
20 | CCCOC(=O)CSc1nc2cc(-n3nc(C(C)(C)C)oc3=O)c(Cl)cc2s1 | 0 | 0 | 0 | 980 | 70 | 0 | 0
21 | CC(C)OC(=O)CSc1nc2cc(-n3nc(C(C)(C)C)oc3=O)c(Cl)cc2s1 | 0 | 0 | 0 | 2170 | 50 | 0 | 0
22 | C=CCSc1nc2cc(-n3nc(C(C)(C)C)oc3=O)c(Cl)cc2s1 | 0 | 70 | 0 | 3110 | 70 | 60 | 0
23 | COC(=O)CSc1nc2cc(-n3nc(C(C)(C)C)oc3=O)c(Cl)cc2s1 | 0 | 0 | 0 | 1070 | 70 | 50 | 0
24 | CC(C)(C)OC(=O)CSc1nc2cc(-n3nc(C(C)(C)C)oc3=O)c(Cl)cc2s1 | 0 | 50 | 0 | 840 | 40 | 30 | 0
25 | CC(C)(C)OC(=O)CSc1nc2cc(-n3nc(C(C)(C)C)oc3=O)c(F)cc2s1 | 0 | 0 | 0 | 1590 | 0 | 0 | 0
26 | CC(C)(C)c1nn(-c2cc3nc(SCC=C(Cl)Cl)sc3cc2Cl)c(=O)o1 | 0 | 70 | 0 | 10200 | 70 | 40 | 0
27 | C=CCSc1nc2cc(-n3nc(C(C)(C)C)oc3=O)c(F)cc2s1 | 0 | 60 | 0 | 15900 | 60 | 40 | 0
28 | COC(=O)Sc1nc2cc(-n3nc(C(C)(C)C)oc3=O)c(F)cc2s1 | 0 | 0 | 0 | 720 | 40 | 0 | 0
29 | Cc1nn(-c2cc(NS(C)(=O)=O)c(Cl)cc2Cl)c(=O)n1C(F)F [SULFENTRAZONE] | 75 | 100 | – | 720 | 100 | 100 | 70

— ChEMBL document CHEMBL3045650, “Design, synthesis, and 3D-QSAR analysis of novel 1,3,4-oxadiazol-2(3H)-ones as protoporphyrinogen oxidase inhibitors” (J Agric Food Chem, 2010)
